Results from ChEMBL document CHEMBL3992538, “Hybrids of thienopyrimidinones and thiouracils as anti-tubercular agents: SAR and docking studies” (Eur J Med Chem, 2017).
≈ marks a conversion by molar mass, not a printed value.

Key:
[1] = tested on: Mycobacterium tuberculosis; assay: Antitubercular activity against dormant stage of Mycobacterium tuberculosis H37Ra ATCC 25177 infected in human THP1 cells after 12 days by nitrate reductase assay; format: functional; settings: H37Ra ATCC 25177, 288 h
Method in brief: (§1)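 Ex vivo test of H37Ra in THP-1 cells by nitrate reductase assay, absorbance read at 540 nm. Active stage incubated 8 days and dormant stage 12 days. H37Ra (ATCC 25177) grown in M. pheli medium to OD 1.0 and subcultured once from -70°C stock.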

[2] = tested on: Mycobacterium tuberculosis; assay: Antitubercular activity against active stage of Mycobacterium tuberculosis H37Ra ATCC 25177 infected in human THP1 cells after 8 days by nitrate reductase assay; format: functional; settings: H37Ra ATCC 25177, 192 h; method in brief: as §1
[3] = tested on: Mycobacterium tuberculosis; assay: Antitubercular activity against dormant stage of Mycobacterium tuberculosis H37Ra ATCC 25177 after 12 days by XTT reduction menadione assay; format: functional; settings: H37Ra ATCC 25177, 288 h
Method in brief: (§2)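 M. tuberculosis H37Ra (ATCC 25177), grown to log phase (OD 1.0) in M. pheli medium from -70°C stock, subcultured once before inoculation. Incubation 8 days (active) or 12 days (dormant). XRMA read-out as absorbance at 470 nm.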

[4] = tested on: Mycobacterium tuberculosis; assay: Antitubercular activity against active stage of Mycobacterium tuberculosis H37Ra ATCC 25177 after 8 days by XTT reduction menadione assay; format: functional; settings: H37Ra ATCC 25177, 192 h; method in brief: as §2
[5] = Cytotoxicity against human THP1 cells assessed as growth inhibition by MTT assay; format: cell-based; settings: THP-1 cells
Method in brief: (§3)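 MTT assay in duplicate on THP-1 leukaemia, A549 lung adenocarcinoma, PANC-1 pancreatic adenocarcinoma and HeLa cervical carcinoma cells, all obtained from ECCC.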

[6] = Cytotoxicity against human A549 cells assessed as growth inhibition by MTT assay; format: cell-based; method in brief: as §3
[7] = Cytotoxicity against human PANC1 cells assessed as growth inhibition by MTT assay; format: cell-based; settings: PANC-1 cells; method in brief: as §3
[8] = Cytotoxicity against human HeLa cells assessed as growth inhibition by MTT assay; format: cell-based; method in brief: as §3
[9] = Selectivity index, ratio of GI50 for human A549 cells to MIC for dormant stage of Mycobacterium tuberculosis H37Ra ATCC 25177 infected in human THP1 cells; format: toxicity, cell-based; settings: read-out: Selectivity Index
Method in brief: (§4)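 Selectivity index is the cytotoxic GI50 against the named human cell line divided by the antimycobacterial value. Activity counted as specific when SI >10.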

[10] = Selectivity index, ratio of GI50 for human A549 cells to MIC for dormant stage of Mycobacterium tuberculosis H37Ra ATCC 25177; format: toxicity; settings: read-out: Selectivity Index; method in brief: as §4
[11] = Selectivity index, ratio of GI50 for human PANC1 cells to MIC for dormant stage of Mycobacterium tuberculosis H37Ra ATCC 25177 infected in human THP1 cells; format: toxicity, cell-based; settings: PANC-1 cells, read-out: Selectivity Index; method in brief: as §4
[12] = Selectivity index, ratio of GI50 for human PANC1 cells to MIC for dormant stage of Mycobacterium tuberculosis H37Ra ATCC 25177; format: toxicity; settings: PANC-1 cells, read-out: Selectivity Index; method in brief: as §4
[13] = Selectivity index, ratio of GI50 for human HeLa cells to MIC for dormant stage of Mycobacterium tuberculosis H37Ra ATCC 25177 infected in human THP1 cells; format: toxicity, cell-based; settings: read-out: Selectivity Index; method in brief: as §4
[14] = Selectivity index, ratio of GI50 for human HeLa cells to MIC for dormant stage of Mycobacterium tuberculosis H37Ra ATCC 25177; format: toxicity, cell-based; settings: read-out: Selectivity Index; method in brief: as §4
[15] = Selectivity index, ratio of GI50 for human A549 cells to MIC for active stage of Mycobacterium tuberculosis H37Ra ATCC 25177 infected in human THP1 cells; format: toxicity, cell-based; settings: read-out: Selectivity Index; method in brief: as §4
[16] = Selectivity index, ratio of GI50 for human A549 cells to MIC for active stage of Mycobacterium tuberculosis H37Ra ATCC 25177; format: toxicity; settings: read-out: Selectivity Index; method in brief: as §4
[17] = Selectivity index, ratio of GI50 for human PANC1 cells to MIC for active stage of Mycobacterium tuberculosis H37Ra ATCC 25177 infected in human THP1 cells; format: toxicity, cell-based; settings: PANC-1 cells, read-out: Selectivity Index; method in brief: as §4
[18] = Selectivity index, ratio of GI50 for human PANC1 cells to MIC for active stage of Mycobacterium tuberculosis H37Ra ATCC 25177; format: toxicity; settings: PANC-1 cells, read-out: Selectivity Index; method in brief: as §4
[19] = Selectivity index, ratio of GI50 for human HeLa cells to MIC for active stage of Mycobacterium tuberculosis H37Ra ATCC 25177 infected in human THP1 cells; format: toxicity, cell-based; settings: read-out: Selectivity Index; method in brief: as §4
[20] = Selectivity index, ratio of GI50 for human HeLa cells to MIC for active stage of Mycobacterium tuberculosis H37Ra ATCC 25177; format: toxicity, cell-based; settings: read-out: Selectivity Index; method in brief: as §4

| SMILES | MIC [1] | MIC [2] | MIC [3] | MIC [4] | GI50 [5] | GI50 [6] | GI50 [7] | GI50 [8] | selectivity ratio [9] | selectivity ratio [10] | selectivity ratio [11] | selectivity ratio [12] | selectivity ratio [13] | selectivity ratio [14] | selectivity ratio [15] | selectivity ratio [16] | selectivity ratio [17] | selectivity ratio [18] | selectivity ratio [19] | selectivity ratio [20] |
| --- | --- | --- | --- | --- | --- | --- | --- | --- | --- | --- | --- | --- | --- | --- | --- | --- | --- | --- | --- | --- |
| Cc1ccc(-c2nc(S)nc(O)c2C#N)cc1 | > 30 µg/mL | > 30 µg/mL | > 30 µg/mL | > 30 µg/mL | 88.9 µg/mL (≈ 365 µM) | 86.7 µg/mL (≈ 356 µM) | > 100 µg/mL | 67.6 µg/mL (≈ 278 µM) | 3 | < 3 | > 3 | > 3 | 2 | 2 | < 3 | 3 | > 3 | > 3 | 2 | 2 |
| CCCCCCc1cc2c(=O)n(CCSc3nc(-c4cc(OC)c(OC)c(OC)c4)c(C#N)c(=O)[nH]3)cnc2s1 | 18.8 µg/mL (≈ 32.3 µM) | 17.1 µg/mL (≈ 29.4 µM) | 19.1 µg/mL (≈ 32.8 µM) | 15.6 µg/mL (≈ 26.8 µM) | 96.4 µg/mL (≈ 166 µM) | 96.8 µg/mL (≈ 166 µM) | 36.5 µg/mL (≈ 62.7 µM) | 76.3 µg/mL (≈ 131 µM) | 5 | 5 | 2 | 2 | 4 | 4 | 6 | 6 | 2 | 2 | 4 | 5 |
| CCCCCCCc1cc2c(=O)n(CCSc3nc(-c4cc(OC)c(OC)c(OC)c4)c(C#N)c(=O)[nH]3)cnc2s1 | 13.6 µg/mL (≈ 22.8 µM) | 11.1 µg/mL (≈ 18.6 µM) | 17.1 µg/mL (≈ 28.7 µM) | 11.1 µg/mL (≈ 18.6 µM) | 88.1 µg/mL (≈ 148 µM) | 79.7 µg/mL (≈ 134 µM) | 72.6 µg/mL (≈ 122 µM) | 75.4 µg/mL (≈ 127 µM) | 6 | 5 | 5 | 4 | 6 | 4 | 7 | 7 | 6 | 7 | 7 | 7 |
| COc1cc(-c2nc(SCCCn3cnc4sc5c(c4c3=O)CCCC5)n(CCCn3cnc4sc5c(c4c3=O)CCCC5)c(=O)c2C#N)cc(OC)c1OC | > 30 µg/mL | > 30 µg/mL | > 30 µg/mL | > 30 µg/mL | 81.4 µg/mL (≈ 100 µM) | 83.1 µg/mL (≈ 102 µM) | > 100 µg/mL | 89.6 µg/mL (≈ 110 µM) | 3 | < 3 | > 3 | > 3 | < 3 | 3 | < 3 | 3 | > 3 | > 3 | 3 | 3 |
| COc1cc(-c2[nH]c(=S)[nH]c(=O)c2C#N)cc(OC)c1OC | 11.3 µg/mL (≈ 35.4 µM) | > 30 µg/mL | 17.3 µg/mL (≈ 54.2 µM) | > 30 µg/mL | > 100 µg/mL | > 100 µg/mL | > 100 µg/mL | 63.7 µg/mL (≈ 199 µM) | > 9 | > 6 | > 9 | > 6 | 6 | 4 | > 3 | > 3 | > 3 | > 3 | 2 | 2 |
